Laboratory results taken from ChEMBL document CHEMBL1135501, “Synthesis and biological evaluation at nicotinic acetylcholine receptors of N-arylalkyl- and N-aryl-7-azabicyclo[2.2.1]heptanes” (J Med Chem, 2002).
pEC50, pKi: −log10 of the molar value.

Columns and labels:
[1] = target: T1, Neuronal acetylcholine receptor; alpha4/beta2 (Rattus norvegicus) (UniProt P09483+P12390); test: In vitro inhibition of [3H]cytisine binding in rat brain tissue at Nicotinic acetylcholine receptor alpha4-beta2 at 100 uM; type: tissue-based
[2] = target: T2, Neuronal acetylcholine receptor; alpha4/beta2 (Rattus norvegicus, UniProt P09483+P12390); test: In vitro binding affinity by inhibiting [3H]dopamine release in rat brain tissue at aNicotinic acetylcholine receptor alpha4-beta2; type: functional, tissue-based
Procedure, shortened: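 Striatal slices (250 µm) from male Sprague-Dawley rats were loaded with 15 nM [3H]dopamine plus 0.1 mM ascorbic acid at 37 °C for 30 min in oxygenated Krebs-HEPES buffer pH 7.4, with domperidone present after loading. Slices were superfused with a 2 min test-drug pulse (S1), then 10 mM K+ for 2 min (S2). Five drug concentrations were used; S1/S2 fractional release ratios gave EC50.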

Mus musculus [3] = test: In vivo analgesic activity was measured in mouse upon subcutaneous administration using tail-flick assay; type: functional; conditions: sc
Procedure, shortened: (§1)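 Male CD-1 mice (25-35 g) were dosed subcutaneously on the back at 10 mL/kg. Tail-flick latency to a focused light beam was read by photocell as the mean of two trials, with a 12 s cutoff. Percent effect was (test − baseline)/(12 − baseline latency). ED50 with CI95 came from nonlinear regression of dose-response curves.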

Mus musculus [4] = test: In vivo analgesic activity was measured in mouse upon subcutaneous administration using hotplate assay; type: functional; conditions: sc
Procedure, shortened: (§2)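 Male CD-1 mice (25-35 g) were dosed subcutaneously on the back at 10 mL/kg. Hotplate held at 52 °C; latency was timed to hind-paw lick or jump. Percent effect was calculated as (test − baseline latency)/(12 − baseline latency). ED50 with CI95 came from nonlinear regression of dose-response curves.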

[5] = target: T2, Neuronal acetylcholine receptor; alpha4/beta2; test: In vitro binding affinity by inhibiting [3H]cytisine binding in rat brain tissue at Nicotinic acetylcholine receptor alpha4-beta2; type: tissue-based
[6] = target: T1, Neuronal acetylcholine receptor; alpha4/beta2 (Rattus norvegicus); test: In vitro % inhibition of [3H]cytisine binding in rat brain tissue at Nicotinic acetylcholine receptor alpha4-beta2 at 100 uM; type: tissue-based
[7] = target: T2, Neuronal acetylcholine receptor; alpha4/beta2; test: In vitro binding affinity by inhibiting [3H]dopamine release in rat brain tissue at Nicotinic acetylcholine receptor alpha4-beta2; type: functional, tissue-based
[8] = target: T2, Neuronal acetylcholine receptor; alpha4/beta2; test: in vitro binding affinity by inhibiting [3H]cytisine binding in rat brain tissue at Nicotinic acetylcholine receptor alpha4-beta2
[9] = target: T1, Neuronal acetylcholine receptor; alpha4/beta2 (Rattus norvegicus); test: In vitro inhibition of [3H]cytisine binding in rat brain tissue at Nicotinic acetylcholine receptor alpha4-beta2; type: tissue-based; conditions: concentration not given here
Procedure, shortened: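 Membranes were spun at 35 000g and resuspended. They were preincubated on ice for 5 min with test drug, then given 3.5 nM [3H]cytisine for 90 min at 2 °C. Nonspecific binding was taken with 1 mM (-)-nicotine. Drug concentrations were run in triplicate, with filtration and scintillation counting.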

Mus musculus [10] = test: In vivo analgesic agonist activity after subcutaneous administration, using tail-flick assay; type: functional; conditions: sc; procedure, shortened: as §1
Mus musculus [11] = test: In vivo analgesic agonist activity after subcutaneous administration, using hotplate assay; type: functional; conditions: sc; procedure, shortened: as §2

T2 sequence (P09483 whole entry, the tested form may be a part): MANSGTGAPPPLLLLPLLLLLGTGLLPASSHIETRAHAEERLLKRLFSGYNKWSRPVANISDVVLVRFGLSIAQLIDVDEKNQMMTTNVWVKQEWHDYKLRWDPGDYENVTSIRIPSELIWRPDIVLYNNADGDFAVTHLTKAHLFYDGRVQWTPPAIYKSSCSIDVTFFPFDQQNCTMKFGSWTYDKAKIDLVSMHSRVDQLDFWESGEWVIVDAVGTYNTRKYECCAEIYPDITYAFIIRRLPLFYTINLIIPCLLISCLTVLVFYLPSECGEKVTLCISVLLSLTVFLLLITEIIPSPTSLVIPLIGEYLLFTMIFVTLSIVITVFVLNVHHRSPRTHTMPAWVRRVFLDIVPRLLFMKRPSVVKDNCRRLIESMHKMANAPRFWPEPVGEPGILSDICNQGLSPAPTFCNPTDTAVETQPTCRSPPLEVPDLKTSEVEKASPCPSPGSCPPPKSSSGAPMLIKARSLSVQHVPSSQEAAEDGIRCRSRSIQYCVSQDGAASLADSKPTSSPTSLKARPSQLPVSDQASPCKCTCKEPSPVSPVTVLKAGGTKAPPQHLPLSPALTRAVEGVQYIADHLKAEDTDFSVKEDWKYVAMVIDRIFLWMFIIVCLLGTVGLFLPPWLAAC
T2 sequence (P12390 whole entry, the tested form may be a part): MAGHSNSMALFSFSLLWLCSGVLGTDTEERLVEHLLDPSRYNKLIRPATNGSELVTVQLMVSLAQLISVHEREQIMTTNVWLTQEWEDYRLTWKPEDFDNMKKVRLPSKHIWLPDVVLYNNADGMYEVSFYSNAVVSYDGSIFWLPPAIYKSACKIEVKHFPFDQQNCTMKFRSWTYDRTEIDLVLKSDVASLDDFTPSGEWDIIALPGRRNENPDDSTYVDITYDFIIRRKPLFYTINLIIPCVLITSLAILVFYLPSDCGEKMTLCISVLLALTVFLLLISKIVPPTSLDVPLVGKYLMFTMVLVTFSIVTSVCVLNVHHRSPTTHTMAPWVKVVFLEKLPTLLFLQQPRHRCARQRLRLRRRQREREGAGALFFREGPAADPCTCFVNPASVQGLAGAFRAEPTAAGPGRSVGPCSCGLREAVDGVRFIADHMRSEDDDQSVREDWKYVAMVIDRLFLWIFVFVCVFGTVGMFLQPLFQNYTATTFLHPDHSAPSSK

## Ic1ccc(N2C3CCC2CC3)nc1
[1]
  inhibition: < 50%

## c1ccc2c(N3C4CCC3CC4)cncc2c1
[1]
  inhibition: < 50%

## c1cncc(CN2C3CCC2CC3)c1
[2]
  pEC50: 8.85
Mus musculus [3]
  ED50: 12.4 mg/kg
Mus musculus [4]
  ED50: 5.36 mg/kg
[5]
  pKi: 7.01

## c1cc(CN2C3CCC2CC3)ccn1
[1]
  inhibition: < 50%

## c1ccc(CN2C3CCC2CC3)nc1
[5]
  pKi: 4.50

## c1cc(N2C3CCC2CC3)ccn1
[1]
  inhibition: < 50%

## c1ccc(N2C3CCC2CC3)nc1
[1]
  inhibition: < 50%

## Cc1ccc(N2C3CCC2CC3)cc1
[6]
  inhibition: < 50%

## c1ccc2ncc(N3C4CCC3CC4)cc2c1
[1]
  inhibition: < 50%

## O=c1cccc2n1C[C@@H]1CNC[C@H]2C1 [CYTISINICLINE]
[7]
  pEC50: 8.06
[8]
  pKi: 8.38

## c1ccc2nc(CN3C4CCC3CC4)ccc2c1
[9]
  inhibition: < 50%

## c1cncc(CCN2C3CCC2CC3)c1
[5]
  pKi: 5.65

## Clc1ccc(C2CC3CCC2N3)cn1 (stereo in doubt; 1) [EPIBATIDINE]
Mus musculus [10]
  ED50: 0.00046 mg/kg
Mus musculus [11]
  ED50: 0.00072 mg/kg

## c1cncc(N2C3CCC2CC3)c1
[1]
  inhibition: < 50%

## Clc1ccc(CN2C3CCC2CC3)cn1
Mus musculus [10]
  ED50: 11.1 mg/kg
Mus musculus [11]
  ED50: 12.2 mg/kg
[7]
  pEC50: 7.10
[5]
  pKi: 6.61

## COc1ccc(N2C3CCC2CC3)cn1
[1]
  inhibition: < 50%
